Data set [1] deals with T1, human topoisomerase I (Homo sapiens, UniProt P11387).
T1 sequence (P11387 1-765): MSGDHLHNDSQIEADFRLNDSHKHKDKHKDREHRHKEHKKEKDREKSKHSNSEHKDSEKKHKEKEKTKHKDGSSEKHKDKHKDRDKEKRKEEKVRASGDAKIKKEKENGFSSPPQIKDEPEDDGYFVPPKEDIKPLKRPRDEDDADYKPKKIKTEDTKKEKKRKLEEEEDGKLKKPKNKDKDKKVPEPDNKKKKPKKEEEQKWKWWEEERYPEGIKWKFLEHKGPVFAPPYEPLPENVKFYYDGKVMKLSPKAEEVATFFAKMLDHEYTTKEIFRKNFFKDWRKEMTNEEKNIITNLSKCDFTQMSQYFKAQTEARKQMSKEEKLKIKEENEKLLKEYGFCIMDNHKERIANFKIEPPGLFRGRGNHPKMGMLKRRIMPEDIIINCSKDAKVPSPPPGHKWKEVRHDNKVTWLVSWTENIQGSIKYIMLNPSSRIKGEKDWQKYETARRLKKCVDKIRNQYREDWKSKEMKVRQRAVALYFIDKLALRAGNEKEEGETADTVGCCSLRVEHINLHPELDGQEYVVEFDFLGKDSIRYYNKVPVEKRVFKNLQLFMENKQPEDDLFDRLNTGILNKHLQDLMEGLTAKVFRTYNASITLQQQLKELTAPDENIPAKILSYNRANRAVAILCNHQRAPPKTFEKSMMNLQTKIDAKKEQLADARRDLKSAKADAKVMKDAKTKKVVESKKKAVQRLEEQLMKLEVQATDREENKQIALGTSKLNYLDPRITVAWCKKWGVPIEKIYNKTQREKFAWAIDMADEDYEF
The experiment in a line: Topoisomerase I-mediated DNA cleavage assay. The note with it: for TOP1-targeting activity (in words): summary of Table 1. It counts as biochemical.

Data set [2] concerns MDA-MB-435 human tumor xenografts. Kind of data set: Human tumor xenograft antitumor bioassay. Type of data set: in vivo, athymic nude mice. The settings on record: for Average tumor volume: MDA-MB-435 xenograft in athymic nude mice; for Antitumor activity in vivo (in words): MDA-MB-435 xenograft, at maximally tolerated doses, I.P. A digest of the protocol:
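Female NCR/NU NU mice, about 9 weeks old, were inoculated sc in the right flank with 1.5 × 10^6 MDA-MB-435 cells (RPMI 1640/10% FBS culture) and grouped by matched tumor volume at 19–20 days. Test compound was given qd × 5/week at per-compound doses, some adjusted during the study; vehicle was 0.1% citrate in H2O. Caliper tumor volume ((l*w2)/2) was taken every other day, with daily weights.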

Data set [3] relates to KBH5.0 cells. The experiment in a line: MTT cytotoxicity assay in KBH5.0. Type of data set: cell-based. The note with it: from relative cytotoxicity KBH5.0 vs KB3-1. In general terms: Tetrazolium dyes change colour on reduction, which living cells bring about.
Data set [4] has as its system KBV-1 cells. The experiment in a line: MTT cytotoxicity assay in KBV-1. It counts as cell-based. The note with it: for Substrate for MDR1 efflux transporter (conclusion in words): from relative cytotoxicity KBV-1 vs KB3-1.
For data set [5], the system named is RPMI8402 cells. Kind of data set: MTT cytotoxicity assay in RPMI8402. Type of data set: cell-based, human.

Consider `CC[C@@]1(O)C(=O)OCc2c1cc1n(c2=O)Cc2cc3ccccc3nc2-1` [CPT, camptothecin, reference compound], for which the “TOP1-mediated cleavage (REC, relative effective concentration)” value in data set [1] (concentration relative to topotecan (=1) producing 10% cleavage of plasmid DNA) amounted to 0.2.

`COc1cc2c(=O)n(CCN(C)C)c3c4cc5c(cc4ncc3c2cc1OC)OCO5` [Compound 1, 5H-8,9-dimethoxy-5-(2-N,N-dimethylaminoethyl)-2,3-methylenedioxydibenzo[c,h][1,6]-naphthyridin-6-one]: the Average tumor volume is 120 mm^3 in data set [2] (Day 7, I.P.); 123 mm^3 in data set [2] (Day 14, I.P.); 145 mm^3 in data set [2] (Day 21, I.P.); 158 mm^3 in data set [2] (Day 28, I.P.); 175 mm^3 in data set [2] (Day 35, I.P.); 189 mm^3 in data set [2] (Day 42, I.P.). This compound had an Average tumor volume in data set [2] (Day 49, I.P.) of 242 mm^3.

For the compound `CCN(CCn1c(=O)c2cc(OC)c(OC)cc2c2cnc3cc4c(cc3c21)OCO4)CC(F)(F)F` [Compound 8, 2,3-Methylenedioxy-8,9-dimethoxy-5-[N-ethyl-N-(2,2,2-trifluoroethyl)aminoethyl]dibenzo[c,h][1,6]naphthyridin-6-one], the Average tumor volume amounted to 127 mm^3 in data set [2] (Day 7, I.P.); 176 mm^3 in data set [2] (Day 14, I.P.); 268 mm^3 in data set [2] (Day 21, I.P.); 310 mm^3 in data set [2] (Day 28, I.P.); 435 mm^3 in data set [2] (Day 35, I.P.); 543 mm^3 in data set [2] (Day 42, I.P.). Besides, the Average tumor volume in data set [2] (Day 49, I.P.) was determined as 718 mm^3. Moreover, in data set [2], the “Antitumor activity in vivo (in words)” value is “less efficacious than the N-ethyl-N-cyanomethyl analog 11 or the N-ethyl-N-propargyl derivative 14”.

For `COc1cc2c(=O)n(CCN(C)CC#N)c3c4cc5c(cc4ncc3c2cc1OC)OCO5` [Compound 10, 2,3-Methylenedioxy-8,9-dimethoxy-5-[N-cyanomethyl-N-methylaminoethyl]dibenzo[c,h][1,6]naphthyridin-6-one], the Average tumor volume in data set [2] (Day 7, I.P.) is 149 mm^3; in data set [2] (Day 14, I.P.), 222 mm^3; in data set [2] (Day 21, I.P.) it was 370 mm^3; in data set [2] (Day 28, I.P.), 392 mm^3; in data set [2] (Day 35, I.P.), 528 mm^3; in data set [2] (Day 42, I.P.), 669 mm^3. Also, the Average tumor volume in data set [2] (Day 49, I.P.) is recorded as 919 mm^3. The “Antitumor activity in vivo (in words)” value in data set [2] is listed as “less active than the N-methyl-N-propargyl 13 or N-methyl-N-acetamide 16”.

With `CCN(CC#N)CCn1c(=O)c2cc(OC)c(OC)cc2c2cnc3cc4c(cc3c21)OCO4` [Compound 11, 2,3-Methylenedioxy-8,9-dimethoxy-5-[N-cyanomethyl-N-ethylaminoethyl]dibenzo[c,h][1,6]naphthyridin-6-one], the Average tumor volume in data set [2] (Day 7, I.P.) was 100 mm^3; in data set [2] (Day 14, I.P.) it was 156 mm^3; in data set [2] (Day 21, I.P.) it was 178 mm^3; in data set [2] (Day 28, I.P.), 202 mm^3; in data set [2] (Day 35, I.P.), 293 mm^3; in data set [2] (Day 42, I.P.), 361 mm^3. In data set [2] (Day 49, I.P.), this compound yielded an Average tumor volume of 435 mm^3. Moreover, the “Antitumor activity in vivo (in words)” value in data set [2] is “less potent and effective than ARC-111”.

Take `COc1cc2c(=O)n(CCN(CC#N)C(C)C)c3c4cc5c(cc4ncc3c2cc1OC)OCO5` [Compound 12, 2,3-Methylenedioxy-8,9-dimethoxy-5-[N-cyanomethyl-N-isopropyl-aminoethyl]dibenzo[c,h][1,6]naphthyridin-6-one]: the Average tumor volume in data set [2] (Day 7, I.P.) stood at 142 mm^3; in data set [2] (Day 14, I.P.), 175 mm^3; in data set [2] (Day 21, I.P.), 213 mm^3; in data set [2] (Day 28, I.P.), 220 mm^3; in data set [2] (Day 35, I.P.), 250 mm^3; in data set [2] (Day 42, I.P.) it was 286 mm^3. Moreover, the Average tumor volume in data set [2] (Day 49, I.P.) is listed as 314 mm^3. In addition, in data set [2], the “Antitumor activity in vivo (in words)” value is “less potent and less efficacious than ARC-111”.

With `C#CCN(C)CCn1c(=O)c2cc(OC)c(OC)cc2c2cnc3cc4c(cc3c21)OCO4` [Compound 13, 2,3-Methylenedioxy-8,9-dimethoxy-5-[N-methyl-N-(prop-2-ynyl)aminoethyl]dibenzo[c,h][1,6]naphthyridin-6-one], the Average tumor volume in data set [2] (Day 7, I.P.) was 144 mm^3; in data set [2] (Day 14, I.P.) it was 167 mm^3; in data set [2] (Day 21, I.P.) it was 218 mm^3; in data set [2] (Day 28, I.P.), 284 mm^3; in data set [2] (Day 35, I.P.), 317 mm^3; in data set [2] (Day 42, I.P.) it was 358 mm^3. In addition, in data set [2] (Day 49, I.P.), the Average tumor volume is given as 433 mm^3. The “Substrate for BCRP efflux transporter (conclusion in words)” value in data set [3] was “does not appear to be a substrate for either MDR1 or BCRP”. Moreover, the “TOP1-targeting activity (in words)” value in data set [1] was “retained potent TOP1-targeting activity”. Besides, in data set [4], the “Substrate for MDR1 efflux transporter (conclusion in words)” value was “does not appear to be a substrate for either MDR1 or BCRP”.

Turning to `C#CCN(CC)CCn1c(=O)c2cc(OC)c(OC)cc2c2cnc3cc4c(cc3c21)OCO4` [Compound 14, 2,3-Methylenedioxy-8,9-dimethoxy-5-[N-ethyl-N-(prop-2-ynyl)aminoethyl]dibenzo[c,h][1,6]naphthyridin-6-one], in data set [5], the “fold less cytotoxic than 13” value was 2-6 fold. The Average tumor volume in data set [2] (Day 7, I.P.) was 115 mm^3; in data set [2] (Day 14, I.P.), 106 mm^3; in data set [2] (Day 21, I.P.) it was 170 mm^3; in data set [2] (Day 28, I.P.), 204 mm^3; in data set [2] (Day 35, I.P.), 331 mm^3; in data set [2] (Day 42, I.P.) it was 349 mm^3. Further, in data set [2] (Day 49, I.P.), the Average tumor volume is on record as 488 mm^3. In data set [2], the “Antitumor activity in vivo (in words)” value was “less potent and effective than ARC-111”. The “TOP1-targeting activity (in words)” value in data set [1] is recorded as “much less active as TOP1-targeting agents”.

With `C#CCN(CCn1c(=O)c2cc(OC)c(OC)cc2c2cnc3cc4c(cc3c21)OCO4)C(C)C` [Compound 15, 2,3-Methylenedioxy-8,9-dimethoxy-5-[N-isopropyl-N-(prop-2-ynyl)aminoethyl]dibenzo-[c,h][1,6]naphthyridin-6-one], the “fold less cytotoxic than 13” value in data set [5] is listed as 2-6 fold. Moreover, the Average tumor volume was determined as 99 mm^3 in data set [2] (Day 7, I.P.); 112 mm^3 in data set [2] (Day 14, I.P.); 165 mm^3 in data set [2] (Day 21, I.P.); 170 mm^3 in data set [2] (Day 28, I.P.); 234 mm^3 in data set [2] (Day 35, I.P.); 310 mm^3 in data set [2] (Day 42, I.P.). In addition, the Average tumor volume in data set [2] (Day 49, I.P.) worked out at 357 mm^3. For the same compound, in data set [2], the “Antitumor activity in vivo (in words)” value is “less potent and less efficacious than ARC-111”. For the same compound, the “TOP1-targeting activity (in words)” value in data set [1] is on record as “much less active as TOP1-targeting agents”.

With `COc1cc2c(=O)n(CCN(C)CC(N)=O)c3c4cc5c(cc4ncc3c2cc1OC)OCO5` [Compound 16, 2,3-Methylenedioxy-8,9-dimethoxy-5-[N-(2-amino-2-oxoethyl)-N-methylaminoethyl]dibenzo[c,h][1,6]naphthyridin-6-ones], the Average tumor volume turned out to be 147 mm^3 in data set [2] (Day 7, I.P.); 178 mm^3 in data set [2] (Day 14, I.P.); 230 mm^3 in data set [2] (Day 21, I.P.); 319 mm^3 in data set [2] (Day 28, I.P.); 344 mm^3 in data set [2] (Day 35, I.P.); 434 mm^3 in data set [2] (Day 42, I.P.). Moreover, the Average tumor volume in data set [2] (Day 49, I.P.) is listed as 527 mm^3. Moreover, the “Substrate for BCRP efflux transporter (conclusion in words)” value in data set [3] is on record as “appears to be a substrate for BCRP”. The “TOP1-targeting activity (in words)” value in data set [1] is “retained potent TOP1-targeting activity”. The “fold difference in IC50 values between KB3-1 cells and KBV-1 cells” value in data set [4] (KBV-1 vs KB3-1) is listed as 7 fold. Also, the “Substrate for MDR1 efflux transporter (conclusion in words)” value in data set [4] is reported as “substrates for MDR1”.

(Values after paper PMC2752341 (Bioorganic & medicinal chemistry, 2008).)
